Assay results taken from publication PMC6217654 (ACS Omega, 2018).
Peptide text beside a SMILES is read from it.

Assays:
[1] = Free fraction ratio; assay type: in vitro ADME, rat; conditions: in vitro
[2] = PK of TRH mimetics in rat, cassette dosing i.v. and p.o.; assay type: in vivo; conditions: for MRT / Vd / clearance / half-life: male, Sprague-Dawley, plasma, iv, 1 umol/kg; for BA: oral 2 μmol/kg vs i.v. 1 μmol/kg
Procedure, shortened: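 Cassette dosing in rats (n = 2, 302–364 g). p.o.: 2 μmol/5 mL/kg in DMSO/0.5% methylcellulose 1/4. i.v.: 1 μmol/1 mL/kg in DMSO/propylene glycol 1/1. Heparinized jugular blood; plasma precipitated with methanol/acetonitrile 1/1; LC/MS/MS, ESI positive. t1/2 from terminal phase; MRT by linear trapezoid with monoexponential extrapolation; BA = dose-normalized po/iv AUC ratio. Mean of two animals.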

[3] = test system: reserpine-induced hypothermia mice; assay: Antagonistic effect on reserpine-induced hypothermia in mice; assay type: in vivo; conditions: p.o.; for CNS effect (reserpine-induced hypothermia), in words, SAR comparison: mice, data not shown or compared with 64
Procedure, shortened: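 Male ddY mice (bought at 6 weeks, 1-week quarantine, ~25 °C). Reserpine 3 mg/kg s.c.; mice with rectal temperature ≤30 °C about 18 h later were used. Test compound in saline p.o. at 5 μmol/kg, TRH at 50 μmol/kg, saline controls. Rectal temperature by thermistor before and up to 7 h post-dose. Trapezoidal AUC0–7h, with saline AUC subtracted. Mean ± SD, ≥3 animals.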

[4] = test system: rats with Ara-C-induced cerebellar damage; assay: Ara-C-induced cerebellar ataxia in rats, open field fall index; assay type: in vivo, rat
[5] = cited from earlier work
[6] = target: human TRH-R; conditions: read-out: Ki for human TRH-R; in vitro binding, reported previously; cited from earlier work
[7] = PK of TRH and 79 after oral administration to fasted conscious rats; assay type: in vivo, rat; conditions: male, Wistar, rat, plasma, po, 40 mg/kg
Procedure, shortened: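 Male Wistar rats (10–11 weeks, 230–274 g, n ≥ 4), fasted from the evening before dosing to the 12 h sample. Jugular cannula placed under isoflurane 2–3 days before. Single p.o. dose of 40 mg/4 mL/kg in saline. Heparinized blood (~0.3 mL) drawn via cannula; plasma deproteinized with methanol; HPLC with UV absorbance detection. Cmax, Tmax, AUC0–8h given as mean ± SD.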

SMILES | MRT [2] [min] | Vd [2] [L/kg] | clearance [2] [mL/min/kg] | half-life [2] [min] | CNS effect (reserpine-induced hypothermia), in words, SAR comparison [3] | further results
C[C@@H]1OC(=O)N[C@@H]1C(=O)N[C@@H](Cc1cscn1)C(=O)N1CCC[C@H]1C#N [Compound 69, 1-{N-[(4S,5S)-(5-Methyl-2-oxooxazolidine-4-yl)carbonyl]-3-(thiazol-4-yl)-L-alanyl}-(2S)-2-cyanopyrrolidine] | 14.6 | 0.25 | 17.4 | 26.2 | – | fu: free fraction ratio in serum [1]: >99%
NC(=O)[C@@H]1CCCN1C(=O)[C@H](Cc1cncs1)NC(=O)[C@@H]1CCC(=O)N1 [Compound 56, L-Pyroglutamyl-[3-(thiazol-5-yl)-L-alanyl]-L-prolinamide] | – | – | – | – | less than that of 64 | –
C[C@H]1OC(=O)N[C@@H]1C(=O)N[C@@H](Cc1cncs1)C(=O)N1CCC[C@H]1C(N)=O [Compound 62] | – | – | – | – | less than that of 64 | –
C[C@@H]1OC(=O)N[C@@H]1C(=O)N[C@@H](Cc1cscn1)C(=O)N1CCC[C@H]1C(=O)OCc1ccccc1 [Compound 74, {[(4S,5S)-5-Methyl-2-oxooxazolidine-4-carbonyl]-3-(thiazol-4-yl)-L-alanyl}-L-proline Benzyl Ester] | – | – | – | – | less than that of 64 | –
C[C@@H]1OC(=O)N[C@@H]1C(=O)N[C@@H](Cc1cscn1)C(=O)N1CCC[C@H]1C [Compound 70, 1-{N-[(4S,5S)-(5-Methyl-2-oxooxazolidine-4-yl)carbonyl]-3-(thiazol-4-yl)-L-alanyl}-(2R)-2-methylpyrrolidine] | 19.1 | 0.58 | 30.6 | 21.6 | – | fu: free fraction ratio in serum [1]: >99%; BA [2]: 4.7%
C[C@H]1OC(=O)N(C)[C@@H]1C(=O)N[C@@H](Cc1cscn1)C(=O)N1CCC[C@H]1C(N)=O [Compound 60, {[(4S,5R)-3,5-Dimethyl-2-oxooxazolidine-4-carbonyl]-3-(thiazol-4-yl)-L-alanyl}-L-prolinamide] | – | – | – | – | decreased the CNS effects | –
NC(=O)[C@@H]1CCCN1C(=O)[C@H](Cc1cnc[nH]1)NC(=O)[C@@H]1CCC(=O)N1 [TRH, L-pGlu–L-His–L-Pro-NH2, reference compound] | 3.7 | 0.33 | 89.2 | 3 | – | fall index ([4]; 10 mg/kg i.v. once, 30 min post-dose, mean ± SE, vehicle 2.06 ± 0.09): 1.05 ± 0.22; fall index ([4]; 30 mg/kg i.v. once, 30 min post-dose, mean ± SE, vehicle 2.06 ± 0.09): 0.87 ± 0.17; fall index ([4]; TRH 30, 100 and 300 mg/kg p.o. once daily for 7 days): no significant decrease; rectal temperature compared with saline levels ([3]; 79 5 μmol/kg from 2 to 7 h, TRH 50 μmol/kg from 0 to 7 h): almost the same low rectal temperature profiles as the saline levels; rectal temperature ΔAUC0–7h = AUC0–7h(compounds) – AUC0–7h(saline) ([3]; reserpine-induced hypothermia mice, TRH 50 μmol/kg, 79 5 μmol/kg): –4.0 ± 3.3 °C·h; rectal temperature AUC0–7h ([3]; reserpine-induced hypothermia mice, TRH 50 μmol/kg, 79 5 μmol/kg, mean ± SD): 201.4 ± 3.3 °C·h; t1/2 of degradation by the brain homogenate [5]: 7.9 min; Ki [6]: 128 nM; AUC(0-t) [7]: 68 ± 72 ng·h/mL; Cmax [7]: 50 ± 39 ng/mL; Tmax [7]: 45 ± 17.4 min
C[C@@H]1OC(=O)N[C@@H]1C(=O)N[C@@H](Cc1cscn1)C(=O)N1CSC[C@H]1C(N)=O [Compound 68, 3-{N-[(4S,5S)-(5-Methyl-2-oxooxazolidine-4-yl)carbonyl]-3-(thiazol-4-yl)-L-alanyl}-(4R)-4-thiazolidinecarboxamide] | 11 | 0.16 | 14.2 | 9.8 | – | fu: free fraction ratio in serum [1]: >99%
NC(=O)[C@@H]1CCCN1C(=O)[C@H](Cc1cscn1)NC(=O)[C@@H]1COC(=O)N1 [Compound 58, {[(4S)-(2-Oxooxazolidine-4-yl)carbonyl]-3-(thiazol-4-yl)-L-alanyl}-L-prolinamide] | – | – | – | – | maintained | –
C[C@@H]1OC(=O)N[C@@H]1C(=O)N[C@@H](Cc1c[nH]cn1)C(=O)N1CCC[C@H]1C [Compound 72, 1-{N-[(4S,5S)-(5-Methyl-2-oxooxazolidine-4-yl)carbonyl]-L-histidyl}-(2R)-2-methylpyrrolidine] | – | – | – | – | less than that of 64 | –
C[C@@H]1OC(=O)N[C@@H]1C(=O)N[C@@H](Cc1cncs1)C(=O)N1CCC[C@H]1C [Compound 71, 1-{N-[(4S,5S)-(5-Methyl-2-oxooxazolidine-4-yl)carbonyl]-3-(thiazol-5-yl)-L-alanyl}-(2R)-2-methylpyrrolidine] | – | – | – | – | less than that of 64 | –
NC(=O)[C@@H]1CSCN1C(=O)[C@H](Cc1cscn1)NC(=O)[C@@H]1CCC(=O)N1 [Compound 57, 3-{N-L-Pyroglutamyl-[3-(thiazol-4-yl)-L-alanyl]}-(4R)-4-thiazolidinecarboxamide] (HELM PEPTIDE1{[Glp].[O=C([C@H](Cc1cscn1)N[*:1])[*:2]].[O=C([C@@H]1CSCN1[*:1])[*:2]].[am]}$$$$V2.0) | – | – | – | – | less than that of 64 | –
C[C@H]1OC(=O)N(Cc2ccccc2)[C@@H]1C(=O)N[C@@H](Cc1cscn1)C(=O)N1CCC[C@H]1C(N)=O [Compound 61, {[(4S,5R)-3-Benzyl-5-Methyl-2-oxooxazolidine-4-carbonyl]-3-(thiazol-4-yl)-L-alanyl}-L-prolinamide] | – | – | – | – | decreased the CNS effects | –
C[C@H]1OC(=O)N[C@@H]1C(=O)N[C@@H](Cc1cscn1)C(=O)N1CSC[C@H]1C(N)=O [Compound 63, 3-{N-[(4S,5R)-(5-Methyl-2-oxooxazolidine-4-yl)carbonyl]-3-(thiazol-4-yl)-L-alanyl}-(4R)-4-thiazolidinecarboxamide] | – | – | – | – | less than that of 64 | –
C[C@@H]1OC(=O)N[C@@H]1C(=O)N[C@@H](Cc1cscn1)C(=O)N1CCC[C@H]1C(N)=O [Compound 64, {[(4S,5S)-(5-Methyl-2-oxooxazolidine-4-yl)carbonyl]-3-(thiazol-4-yl)-L-alanyl}-L-prolinamide] | 14.3 | 0.19 | 13 | 13.5 | – | fu: free fraction ratio in serum [1]: >99%; BA [2]: 1.1%
